CSC inhib: cancer stem cell viability inhibitors, primary screen, luminescence; 300,000 compounds, 1.1% hits; AID 2717, 2010; cancer stem cell-like cells viability; inhibition, % at 7.5 µM; in the data active means inhibition above about 75%; tested in HMLE shEcad cells
Beta cell apopt: inhibitors of cytokine-induced beta cell apoptosis, primary screen, luminescence | protection from apoptosis, % (test concentration not listed) | AID 435005, 2010 | 300,000 compounds, 0.8% hits | INS-1E cytokine-induced death, ATP luminescence, 48 h; percent of positive-control rescue, neutral wells zero;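 active means Every replicate reaches about 75%, or at least half do and their mean reaches it too, limit read from the data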;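 further: higher means more ATP so stronger rescue from cytokine killing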
Mdm2-MdmX inh: inhibitors of human Mdm2-MdmX association, primary screen, cell-based, luminescence, split luciferase, SaOS-2, uHTS | SaOS-2 split-luciferase Mdm2/MdmX complementation | Protein Mdm4 (Homo sapiens) + E3 ubiquitin-protein ligase Mdm2 (Homo sapiens), … | inhibition, % at 8 µM | 330,000 compounds, 3% hits;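 active means inhibition of at least 50% at 8 µM in the primary screen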
Target sequence (O15151 whole entry, looked up): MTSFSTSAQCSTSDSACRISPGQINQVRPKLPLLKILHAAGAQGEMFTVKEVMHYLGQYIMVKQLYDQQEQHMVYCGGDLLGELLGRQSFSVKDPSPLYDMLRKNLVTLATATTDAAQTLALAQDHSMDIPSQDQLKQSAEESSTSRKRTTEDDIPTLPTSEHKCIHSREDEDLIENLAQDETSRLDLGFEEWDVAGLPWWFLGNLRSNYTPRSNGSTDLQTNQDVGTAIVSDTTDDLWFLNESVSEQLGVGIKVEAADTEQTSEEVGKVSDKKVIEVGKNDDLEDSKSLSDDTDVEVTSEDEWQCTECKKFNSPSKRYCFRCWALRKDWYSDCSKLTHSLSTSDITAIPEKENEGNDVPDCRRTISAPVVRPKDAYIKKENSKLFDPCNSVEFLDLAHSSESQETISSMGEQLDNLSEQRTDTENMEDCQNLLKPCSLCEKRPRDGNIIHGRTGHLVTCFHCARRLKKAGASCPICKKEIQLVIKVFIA
Target sequence (Q00987 whole entry, looked up): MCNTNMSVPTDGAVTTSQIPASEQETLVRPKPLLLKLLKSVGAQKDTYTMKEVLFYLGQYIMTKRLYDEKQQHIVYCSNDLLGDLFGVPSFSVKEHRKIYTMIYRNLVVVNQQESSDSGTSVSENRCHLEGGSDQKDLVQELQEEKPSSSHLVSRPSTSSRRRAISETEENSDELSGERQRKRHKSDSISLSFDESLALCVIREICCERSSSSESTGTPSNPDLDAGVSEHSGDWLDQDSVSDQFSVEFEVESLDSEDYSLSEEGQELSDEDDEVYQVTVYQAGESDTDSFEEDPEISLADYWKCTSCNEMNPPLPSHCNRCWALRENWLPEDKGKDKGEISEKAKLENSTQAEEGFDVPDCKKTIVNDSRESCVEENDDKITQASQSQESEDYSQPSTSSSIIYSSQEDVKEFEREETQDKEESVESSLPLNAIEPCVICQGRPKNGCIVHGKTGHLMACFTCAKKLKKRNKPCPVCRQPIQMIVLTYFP
Calb FLC: C. albicans growth inhibition with fluconazole, primary screen, CaCi-2 strain, Alamar Blue fluorescence; AID 1979, 2009; growth inhibition, % (no concentration beside the values); C. albicans CaCi-2 (fluconazole-resistant clinical isolate) + fluconazole, 48 h; 300,000 compounds, 0.57% hits;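 active means growth inhibition above about 58% in most replicates, limit read from the data, passing the limit was not always enough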;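 further: all wells also contain fluconazole at 8 µg/ml as a sub-toxic cotreatment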
T cruzi inh: inhibitors of intracellular T. cruzi growth, primary screen, luminescence, NIH3T3 host cells; 300,000 compounds, 1.4% hits; inhibition, % (test concentration not listed); T. cruzi beta-gal in NIH3T3, 90 h;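 active means mean inhibition across valid replicates above about 55%, limit read from the data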;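 further: signal also drops with host cell toxicity which is not excluded here; higher percent means less beta-gal luminescence so fewer parasites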
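Incubation – ≥90 h infection period, 3 h prior cell attachment · System – NIH/3T3 fibroblasts plus reporter T. cruzi · Doses – compound pinned at 50 nL/well, DMSO · Read-out basis – percent inhibition of parasite-derived β-gal signal · Signal – luminescent β-galactosidase signal after 60 min lysis · Also added – 5000 T. cruzi trypomastigotes/well · Medium – Low-serum DMEM with 2% FBS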
SKKanGAS inh: S. pyogenes SKKanGAS growth inhibitors in kanamycin, primary screen, streptokinase expression inhibitor project, SKKanGAS strain, BacTiter-Glo luminescence. AID 1662, 2009. 300,000 compounds, 1.3% hits. 6 h. inhibition, % at 7.5 µM;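 active means mean replicate score, as percent of positive control median, at least 50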;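 further: strain carries kanamycin resistance gene driven by streptokinase promoter and grows in 40 µg/ml kanamycin; loss of luminescence reflects streptokinase promoter inhibition or plain growth inhibition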
Mdm2 MdmX conf: Mdm2-MdmX complex disruptors, retested hits, confirmation, luminescence, single concentration. shares compounds with Mdm2-MdmX inh. Mdm2-MdmX binding, luminescent assay. inhibition, % at 8 µM. 10,000 compounds, 55% hits. AID 489028, 2010; in the data active means inhibition above about 40%
Full FLuc ctr: full-length luciferase signal inhibition, confirmation, counter-screen for Mdm2/MdmX interaction inhibitor project, cell-based, single concentration, SaOS-2 | shares compounds with Mdm2-MdmX inh | SaOS-2 full-length luciferase counterscreen, luminescence | inhibition, % at 8 µM | 6,200 compounds, 77% hits | AID 504607, 2011;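 active means mean inhibition at 8 µM reaching about 37%, which flags the compound as non-specific, limit read from the data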;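 further: p53-null SaOS-2 cells with luciferase driven by a doxycycline-inducible promoter; compound on cells about two nights before reading with doxycycline added after day one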
Of the large screens only hits and unclear results are named; the others gave an inactive call (follow-up assays come after a bar, where shown). Shown are actives, neighbours in structure and some others; about 5.7% of the full set was active somewhere.

COCCSc1nc(N)c2c3c(sc2n1)CN(C)CC3	none
COc1ccc(O)c(C(=O)c2cnn(-c3ccccn3)c2)c1	none
CCN(Cc1ccncc1)C(=S)Nc1c(C)cccc1C	none (no result: CSC inhib)
COc1cccc(C(=O)Nc2ccc3c(C)cc(=O)oc3c2)c1	none
c1csc(C2=Nn3c(nnc3-c3ccncc3)SC2)c1	Mdm2-MdmX inh 75 (no result: CSC inhib) | Mdm2 MdmX conf 80 | Full FLuc ctr 51
Cc1cc(NC(=O)CSc2nnc3c(C)cc4cc(C)c(C)cc4n23)no1	Mdm2-MdmX inh 78 | Mdm2 MdmX conf inactive
C[C@@]12C(=O)Nc3ccc(F)cc3C(=O)N1[C@H]1c3cc(Cl)ccc3OC[C@@H]1[C@@H]2c1ccccc1	Mdm2-MdmX inh 56.2 (no result: Calb FLC, T cruzi inh, SKKanGAS inh) | Mdm2 MdmX conf inactive
O=C(NCC(c1ccco1)N1CCc2ccccc21)C(=O)Nc1ccc(F)cc1F (stereo not drawn)	Mdm2-MdmX inh 52.3 | Mdm2 MdmX conf 72.5 | Full FLuc ctr 64.5
CCN(C(=O)c1ccc(S(=O)(=O)N2CCC(C)CC2)cc1)C1CCS(=O)(=O)C1 (stereo not drawn)	none
Clc1cccc(Nc2ncnc3ccc(Br)cc23)c1	Mdm2-MdmX inh 74 | Mdm2 MdmX conf 43 | Full FLuc ctr inactive
CC(=O)NC(c1ccc(C(C)C)cc1)c1ccc2cccnc2c1O (stereo not drawn)	CSC inhib 109, Beta cell apopt 90, Mdm2-MdmX inh 81, T cruzi inh 56 | Mdm2 MdmX conf 83 | Full FLuc ctr inactive
COc1ccc(-n2c(O)c(C=Nc3ccccc3)c3ccccc3c2=O)cc1OC	Mdm2-MdmX inh 80 | Mdm2 MdmX conf inactive
CCOC(=O)c1c(-c2ccccc2)oc2ccc(OCC(O)CNCCN(C)C)cc12 (stereo not drawn)	Mdm2-MdmX inh 95, T cruzi inh 79 | Mdm2 MdmX conf 48 | Full FLuc ctr inactive
COc1ccc(Nc2nc(-c3cccc([N+](=O)[O-])c3)nc3ccccc23)cc1	CSC inhib 124, Mdm2-MdmX inh 55, T cruzi inh 65 | Mdm2 MdmX conf inactive
COc1cccc(-c2c(-c3cc(OC)cc(OC)c3)n(C)c3ccc(-c4cnc(OC)nc4)cc23)c1	none (no result: Calb FLC, T cruzi inh, SKKanGAS inh)
C=CCN=C1NN=C(c2cc(C)n(CC=C)c2C)CS1	Mdm2-MdmX inh 86.8 | Mdm2 MdmX conf 89.0 | Full FLuc ctr 50.1
O=C(Nc1nnc(-c2ccc(Cl)cc2)o1)Nc1ccccc1Cl	none
O=C(CCCCCN1C(=O)c2ccccc2C1=O)Nc1ccc(C(=O)O)cc1	none
Cc1cc(NC(=O)CCS(=O)(=O)c2nc(-c3ccccc3)cc(C(F)(F)F)n2)no1	Mdm2-MdmX inh 88 (no result: Calb FLC, T cruzi inh, SKKanGAS inh) | Mdm2 MdmX conf 78 | Full FLuc ctr 43
OCCCn1c(C2CCCN2c2nc(-c3ccc(Cl)cc3)cs2)nc2cc(Cl)c(N3CCCCC3)cc21 (stereo not drawn)	Mdm2-MdmX inh 73 | Mdm2 MdmX conf inactive
COc1ccc(C2=Nn3c(nnc3-c3ccccc3OC)SC2)cc1OC	none (no result: Mdm2-MdmX inh)
CC[C@]12c3[nH]c4ccc(OC)cc4c3CCN1C(=O)C(CC(=O)NCCCOC)C[C@@H]2C(=O)N1CCN(C(=O)C2CC2)CC1 (stereo partly drawn)	none (no result: CSC inhib, Beta cell apopt, Calb FLC, T cruzi inh, SKKanGAS inh)
COc1ccc(Nc2ncnc3ccc(Br)cc23)cc1OC	Mdm2-MdmX inh 58 | Mdm2 MdmX conf 64 | Full FLuc ctr inactive
c1ccc(OCCN2CCN(C(c3ccccc3)c3ccccc3)CC2)cc1	none (no result: Beta cell apopt)
Cc1ccccc1CC1SC(N)=NC1=O (stereo not drawn)	none
CCCCCCCn1c(=O)c(C(=O)OC)c(N)c2ccccc21	none (no result: Beta cell apopt)
C=C(C)CN(CC)c1nc(N)c2c(N)nc3c(c2c1C#N)CC(=O)N3C12CC3CC(CC(C3)C1)C2	Mdm2-MdmX inh 84.0, T cruzi inh 56.9 | Mdm2 MdmX conf 54.4 | Full FLuc ctr 40.5
Cc1ccc(N(CCC#N)C(=O)COC(=O)c2cc(C)oc2C)cc1	none (no result: Calb FLC, T cruzi inh, SKKanGAS inh)
COc1ccc(S(=O)(=O)N(CC(=O)NCc2ccco2)c2ccc(C)cc2)cc1OC	none
COc1cccc(C(NC(C)=O)c2ccc3cccnc3c2O)c1 (stereo not drawn)	Beta cell apopt 82, Mdm2-MdmX inh 82, Calb FLC 80, T cruzi inh 57 | Mdm2 MdmX conf 80 | Full FLuc ctr inactive
CCC(=O)Nc1nonc1-c1nc2ccccc2n1Cc1cccc2ccccc12	Mdm2-MdmX inh 64 | Mdm2 MdmX conf 70 | Full FLuc ctr 109
Cc1cc(C)c(NC(=O)CNC(=O)COC(=O)Cc2cccs2)c(C)c1	none
COc1ccc(CC(=O)Nc2ccc(/C(C)=N/NC(=O)c3cccc([N+](=O)[O-])c3)cc2)cc1	Mdm2-MdmX inh 57.0 | Mdm2 MdmX conf inactive
CCOC(=O)C1CCCN(c2ccc(NC(=O)c3snc4c(=O)[nH]c(C)nc34)cc2)C1 (stereo not drawn)	Mdm2-MdmX inh 70 | Mdm2 MdmX conf 41 | Full FLuc ctr 88
Cc1sc(NC(=O)CN(CCc2ccccc2)C(=O)C2CC2)c(C(N)=O)c1C	none
COc1ccc(Nc2ccnc3ccccc23)cc1	Mdm2-MdmX inh 65 | Mdm2 MdmX conf 57 | Full FLuc ctr inactive
O=C(CCNS(=O)(=O)c1ccc(Br)cc1)NC1CCC(O)CC1 (stereo not drawn)	none (no result: Calb FLC, T cruzi inh, SKKanGAS inh)
Cc1cccc(CN2CCN(Cc3cccc4nonc34)CC2CCO)n1 (stereo not drawn)	none
CN(CCOc1ccccc1)CC(=O)Nc1cccc(C#N)c1	none
CCn1cc(C(=O)NC(C)C)c(=O)c2cc(F)c(N3CCN(C(=O)c4ccco4)CC3)cc21	none
Cc1c(O)ccc(/C=N/Nc2nc(-c3cccnc3)nc3ccccc23)c1O	Mdm2-MdmX inh 65.6, T cruzi inh 55.9 | Mdm2 MdmX conf 58.7 | Full FLuc ctr 69.6
O=C1CC(/C=C/c2ccc([N+](=O)[O-])cc2)=Nc2ccccc2N1	Mdm2-MdmX inh 52.9 | Mdm2 MdmX conf inactive | Full FLuc ctr 60.6
NNC(=O)CNC(=O)c1cccc(Br)c1	none
O=C(Nc1ccncc1)c1ccccc1F	Mdm2-MdmX inh 51 | Mdm2 MdmX conf inactive
O=C(NCCC1=CCCCC1)c1c(O)nc2sccn2c1=O	Mdm2-MdmX inh 80 | Mdm2 MdmX conf 57 | Full FLuc ctr 68

Compound activity: PubChem BioAssay, several laboratories
